T cruzi repl – inhibitors of intracellular T. cruzi growth, primary screen, luminescence, NIH3T3 host cells; T. cruzi beta-gal in NIH3T3, 90 h; inhibition, % (concentration not given with the values); actives 1.4% (n = 300,000);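 active = mean inhibition across valid replicates above about 55%, limit read from the data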;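 also: signal also drops with host cell toxicity which is not excluded here; 0% = plate median of DMSO wells and 100% = zero luminescence signal; higher percent means less beta-gal luminescence so fewer parasites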
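Incubation – ≥90 h infection period, 3 h prior cell attachment · System – NIH/3T3 fibroblasts plus reporter T. cruzi · Doses – compound pinned at 50 nL/well, DMSO · Read-out basis – percent inhibition of parasite-derived β-gal signal · Signal – luminescent β-galactosidase signal after 60 min lysis · Also added – 5000 T. cruzi trypomastigotes/well · Medium – Low-serum DMEM with 2% FBS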
XBP1 UPR activ – activators of adaptive XBP1 UPR arm, primary screen, cell-based, CHO-XBP1 luciferase reporter, luminescence, uHTS; IRE1-XBP1 UPR activation; percent of tunicamycin response, DMSO as zero; activation, % at 20 µM; actives 0.33% (n = 330,000);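 active = versus positive control, 20 µM dose yields 30% or more activation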;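 also: 100% = tunicamycin at 10 µg/mL and 0% = DMSO only wells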
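Material: CHO-XBP1 cells stably carrying IRE1-XBP1-driven luciferase reporter | Medium: F12 with 10% serum | Compound dosing: 20 µM single concentration, DMSO 1% | Incubation: Overnight seeding at 37 °C, 6 h compound treatment at 37 °C | Detection: Steady-Glo luminescence read | Read-out basis: % activation of reporter signal versus tunicamycin and DMSO controls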
L major viab – Leishmania major promastigote growth inhibition, primary screen. Leishmania major promastigotes, resazurin fluorescence viability. AID 1063, 2008. actives 9% (n = 200,000). inhibition, % at 10 µM; in the data active = inhibition above about 50%;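 also: promastigotes grown with compound for 44 hours at 28 °C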
UPR CHOP act – activators of apoptotic CHOP UPR arm, primary screen, cell-based, CHO-CHOP luciferase reporter, luminescence, uHTS. activation, % at 10 µM. UPR activation; percent of tunicamycin response over DMSO baseline. actives 0.34% (n = 330,000);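 active = at 10 µM dose, activation of 40% or more, normalized to positive control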;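 also: 100% = tunicamycin at 10 µg/mL and 0% = DMSO alone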
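System: CHO-CHOP luciferase reporter cell line | Buffer or medium: F12 medium containing 10% fetal bovine serum | Doses: One dose, 10 µM in 0.5% DMSO | Times: 6 h compound exposure at 37 °C after overnight seeding | Signal: Luciferase luminescence | Read-out: % activation vs tunicamycin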
CHOP inhibitor – inhibitors of CHOP promoter induction, primary screen, cell-based, unfolded protein response, luciferase reporter; CHO-K1 CHOP-promoter luciferase, tunicamycin-induced, 15-18 h; AID 2732, 2010; inhibition, % at 10 µM; actives 3.8% (n = 220,000);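 active = compounds that reduced the stress-induced luciferase reporter signal by more than about 70% of percent inhibition, limit read from the data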;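 also: 0% = tunicamycin plus vehicle and 100% = wells without tunicamycin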
Dynein cargo inh – inhibitors of GR-EGFP nuclear translocation, primary screen, dynein cargo transport inhibitor project, imaging, high-content, 3617.4 mouse cells | test concentration mostly 20 µM; stimulated with dexamethasone, 1 µM; stronger effect = lower value | actives 0.47% (n = 220,000) | z-score, hits read low;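 active = plate z-score of nuclear minus cytoplasmic receptor signal below a set negative limit, without overly bright fluorescence or cell loss, cut at about -3.5 in these data, passing the limit was not always enough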;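 also: z-score of nuclear minus cytoplasmic ring GR-EGFP intensity difference per well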
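Buffer or medium: tet-free, stripped-serum medium; reagent: dexamethasone at 1.0 µM final, 30 min; incubation: 48 h induction, 1 h compound, 30 min dex at 37 °C; measured by: formaldehyde fixation, Hoechst nuclear stain, 10x automated fluorescence imaging; read-out: nuclear-to-cytoplasmic GR-EGFP distribution per well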
* = called active by the depositor; i = inactive; / = no result shown. Many of the other results were omitted from the sample, so hits are more common in it than they were.

SMILES	T cruzi repl	XBP1 UPR activ	L major viab	UPR CHOP act	CHOP inhibitor	Dynein cargo inh
COc1ccc(/C=C/C(=O)NC2CCCCCCC2)cc1S(=O)(=O)N1CCOCC1	-22	1	88*	7	14	1
CCc1cc2c(=O)n(C(C)C(=O)OC3CCCCC3)cnc2s1 (stereo not drawn)	23	-2	-2	4	72*	-0.69
O=c1[nH]n(CCO)c(=O)c2cccnc12	8	-2	/	1	17	-0.38
COc1ccccc1NC(=O)CN1CCN(c2ccccc2OC)CC1	15	-3	4	-2	15	0.53
COc1cc(NC(=O)c2cccs2)c(OC)cc1NC(=O)Nc1ccc(F)cc1	10	-6	/	2	/	/
N#Cc1ccccc1OCC(=O)OCC(=O)NC1CCS(=O)(=O)C1 (stereo not drawn)	/	-2	/	0	/	/
CCOC(=O)C1C(C(=O)OC)=C(C(=O)OC)c2ccccc2N1S(=O)(=O)C(F)(F)F (stereo not drawn)	/	2	/	2	/	/
CCCN(CCC)S(=O)(=O)c1ccc(NC(=O)COc2ccccc2)cc1	-9	-2	98*	-2	38	-0.16
OCC1(Cc2ccc(Cl)cc2)CCN(Cc2ccccc2F)CC1	29	-1	57*	-4	12	-0.031
COc1ccc(-n2nc([N+](=O)[O-])c(=NCCCN3CCCC3=O)n2O)cc1	49	-1	37	-2	-15	-0.21
Cc1ccc(/C=C/C(=O)OCC(=O)NCc2cccs2)o1	/	-2	/	0	/	/
O=C(CCN=C1NS(=O)(=O)c2ccccc21)OCc1cccc(Cl)c1	-12	-1	/	-1	/	/
CC(Sc1ccccc1)C(=O)NCC(c1ccco1)N1CCCCC1 (stereo not drawn)	5	-1	/	-1	/	/
O=C(NCC1CCCO1)C(c1cccs1)N(C(=O)c1ccc(-c2ccccc2)[nH]1)C1CCCC1 (stereo not drawn)	15	-2	92*	1	13	0.2
O=C(CNC1CCCC1)Nc1ccc(N2CCCCCC2)cc1	12	1	85*	0	23	-0.38
CCCCn1c(N)c(N(CC(C)C)C(=O)C(C)SCc2nc3sc(C)c(C)c3c(=O)[nH]2)c(=O)[nH]c1=O (stereo not drawn)	8	2	/	10	/	/
CNC(=O)NC(=O)C(OC(=O)Cc1cccc(C(F)(F)F)c1)c1ccccc1 (stereo not drawn)	3	1	/	1	/	/
CC(Oc1cccnc1[N+](=O)[O-])C(=O)Nc1ccc(Cl)cn1 (stereo not drawn)	/	1	/	0	/	/
CCCC(=O)NC(c1ccco1)c1cc(Cl)c2cccnc2c1O (stereo not drawn)	62*	0	-2	-2	-5	1.7
CCCCNC(=S)N/N=C/C1=CCC2CC1C2(C)C (stereo not drawn)	36	0	100*	1	16	1.9
CCOC(=O)C1CCN(Cc2ccccc2C)CC1	11	1	89*	-2	21	0.53
CC1CCCCN1C(=O)c1ccc(C(=O)c2ccccc2)cc1 (stereo not drawn)	/	1	/	0	/	/
COc1ccc(NC(=O)CSc2nnc(NC(=O)c3ccc(S(=O)(=O)N4CCOCC4)cc3)s2)cc1	1	1	76*	-1	2	1.8
Cc1cc([N+](=O)[O-])nn1Cc1ccc(C(=O)N/N=C/c2ccc(F)cc2)cc1	24	3	/	3	-13	1.6
CCOC(=O)c1ccc(S(=O)(=O)N2CCN(C3CC(=O)N(c4ccccc4C(F)(F)F)C3=O)CC2)cc1 (stereo not drawn)	/	0	/	0	/	/
SMILES	T cruzi repl	XBP1 UPR activ	L major viab	UPR CHOP act	CHOP inhibitor	Dynein cargo inh
O=C(O)CC1CCCc2ccccc2C1O (stereo not drawn)	/	/	/	/	-35	/
C=CCNCCCCOc1ccccc1-c1ccccc1	-15	0	98*	2	28	-0.95
Cc1ccc2nc(NC(=O)c3ccccn3)sc2c1	69*	-11	98*	9	97*	-0.17
C=C(C)COc1ccc(-c2nc(N)nc(C)c2Oc2ccccc2OC)c(O)c1	37	0	21	-1	85*	-0.74
COc1ccc(NC(=O)COC(=O)CNC(=O)C2CCCCC2)cc1OC	/	-3	/	-1	/	/
COc1ccc(Nc2nc3c(C)cccn3c(=O)c2C=NCc2ccccc2)cc1	50	3	63*	0	16	-1.1
Cc1c(C2=CCN(S(=O)(=O)c3ccc(Br)cc3)CC2)c2ccccc2n1C	13	1	64*	1	23	0.078
COc1cc(/C=N/Nc2nc3ccccc3[nH]2)ccc1O	-40	-3	80*	1	-34	-0.78
Cc1ccc(S(=O)(=O)NCc2ccc3c(c2)cc(C)n3C)cc1	64*	1	-3	0	39	1.1
CCCC(=O)N/N=C1\CS(=O)(=O)N(C)c2ccsc21	4	1	-7	-1	2	1.2
CCOC(=O)C(N)CSC1CC(=O)N(CCc2ccccc2)C1=O (stereo not drawn)	8	-3	/	3	/	/
C=C(C)COc1ccc(-c2nc(N)ncc2-c2ccc(OC)cc2)c(O)c1	/	/	30	/	103*	1.9
COc1cc(OC)c(OC)cc1CN(C)C(c1ccccc1)c1nnnn1-c1ccccc1C (stereo not drawn)	29	-5	16	-4	85*	-0.6
N=C1S/C(=C\c2ccco2)C(=O)N1c1ccc2c(c1)OCO2	-2	7	6	3	16	0.19
Cc1ccccc1N(CC(=O)N/N=C/c1ccc(N(C)C)cc1)C(=O)c1ccccc1	8	0	99*	3	20	-1.3
Cc1ccc(Cl)cc1N1CCN(CC(=O)Nc2ccc(CN3CCCCC3)cc2)CC1	55*	3	98*	-2	38	-5.5
CC(=O)c1ccc(NC(=O)CN2C(=O)NC3(CCc4ccccc43)C2=O)cc1 (stereo not drawn)	/	0	/	2	/	/
Cc1ccc(Cl)cc1N1CCN(C(=O)c2ccc3c(c2)CCN3S(C)(=O)=O)CC1	17	-7	/	-2	/	/
O=C(Cc1ccc(Br)cc1)Nc1ncc([N+](=O)[O-])s1	60*	2	/	4	47	-0.27
NS(=O)(=O)c1ccc(NC(=O)COC(=O)Cc2c[nH]c3ccccc23)cc1	/	-3	/	0	/	/
CC(C)CCN1CCN(Cc2cccc(-n3cccn3)c2)CC1CCO (stereo not drawn)	9	-1	83*	-1	20	-0.016
O=C(C1=C[C@H](c2csc3ccccc23)C[C@H](OCc2ccc(CO)cc2)O1)N1CCOCC1	12	-1	5	0	31	-0.64
CCCCOc1ccc(C(=O)N2CCNC(=O)C2)cc1	-2	-2	/	-1	/	/
COc1ccc(CCC(=O)N/N=C/c2ccc3c(c2)OCO3)cc1	-5	-2	/	2	/	/
COc1ccc(C(=O)C2CCCN(Cc3c[nH]c4ccccc34)C2)c(OC)c1 (stereo not drawn)	49	3	62*	-2	8	-0.74
COc1ccc(NC(=O)Cn2nnc(-c3ccccc3NC(=O)c3cccs3)n2)cc1	-24	5	2	-1	73*	1

Bioassay records (PubChem)
